B1: Osa-1-4 twister ribozyme (parent)
chain: CCGCCUAACACUGCCAAUGCCGGUCCCAAGCCCGGAUAAAAGUGGAGGGGGCGG

Variants of: B1
Test: self-cleavage, relative activity (ratio to wild type); higher = more cleavage; co-transcriptional
Procedure, shortened: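 Values are relative activity: the fraction cleaved, normalised to wild type. A doped DNA template for a 54-nucleotide twister ribozyme from Oryza sativa had 97 % wild-type base and 1 % of each other base at the 48 positions downstream of the cleavage site. The RNA was transcribed in vitro for 2 h at 37 °C so that it could cleave itself co-transcriptionally, then sequenced deeply, with cleavage status scored from the presence or absence of upstream sequence in reads.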
CCGCCUAACACUGCCAAUGCAGGUCCCAAGCCCGGAUAAAAGUGUAGGGGGCGG [C21A G45U] gave a self-cleavage of 0.05.
In the case of CCGCCUAACACUGCCAAUGCAGGUCCCAAGCCCGGAUAAAAGUGGAAGGGGCGG [C21A G47A], the self-cleavage is reported as 0.07.
In the case of CCGCCUAACACUGCCAAUGCAGGUCCCAAGCCCGGAUAAAAGUGGACGGGGCGG [C21A G47C], the self-cleavage is reported as 0.05.
In the case of CCGCCUAACACUGCCAAUGCAGGUCCCAAGCCCGGAUAAAAGUGGAUGGGGCGG [C21A G47U], the self-cleavage is reported as 0.07.
For CCGCCUAACACUGCCAAUGCAGGUCCCAAGCCCGGAUAAAAGUGGAGAGGGCGG [C21A G48A], the self-cleavage was 0.06.
Variant CCGCCUAACACUGCCAAUGCAGGUCCCAAGCCCGGAUAAAAGUGGAGCGGGCGG [C21A G48C] has a self-cleavage of 0.07.
Work on CCGCCUAACACUGCCAAUGCAGGUCCCAAGCCCGGAUAAAAGUGGAGUGGGCGG [C21A G48U] yielded a self-cleavage of 0.05.
With CCGCCUAACACUGCCAAUGCAGGUCCCAAGCCCGGAUAAAAGUGGAGGAGGCGG [C21A G49A] the self-cleavage was 0.07.
Variant CCGCCUAACACUGCCAAUGCAGGUCCCAAGCCCGGAUAAAAGUGGAGGCGGCGG [C21A G49C] has a self-cleavage of 0.05.
In the case of CCGCCUAACACUGCCAAUGCAGGUCCCAAGCCCGGAUAAAAGUGGAGGUGGCGG [C21A G49U], the self-cleavage is reported as 0.06.
For CCGCCUAACACUGCCAAUGCAGGUCCCAAGCCCGGAUAAAAGUGGAGGGAGCGG [C21A G50A], the self-cleavage was 0.85.
Variant CCGCCUAACACUGCCAAUGCAGGUCCCAAGCCCGGAUAAAAGUGGAGGGCGCGG [C21A G50C] has a self-cleavage of 0.24.
With CCGCCUAACACUGCCAAUGCAGGUCCCAAGCCCGGAUAAAAGUGGAGGGUGCGG [C21A G50U] the self-cleavage was 0.52.
Variant CCGCCUAACACUGCCAAUGCAGGUCCCAAGCCCGGAUAAAAGUGGAGGGGACGG [C21A G51A] has a self-cleavage of 0.31.
CCGCCUAACACUGCCAAUGCAGGUCCCAAGCCCGGAUAAAAGUGGAGGGGCCGG [C21A G51C] showed a self-cleavage of 0.07.
With CCGCCUAACACUGCCAAUGCAGGUCCCAAGCCCGGAUAAAAGUGGAGGGGUCGG [C21A G51U] the self-cleavage was 0.25.
CCGCCUAACACUGCCAAUGCAGGUCCCAAGCCCGGAUAAAAGUGGAGGGGGCAG [C21A G53A] gave a self-cleavage of 0.19.
CCGCCUAACACUGCCAAUGCAGGUCCCAAGCCCGGAUAAAAGUGGAGGGGGCCG [C21A G53C] showed a self-cleavage of 0.06.
Work on CCGCCUAACACUGCCAAUGCAGGUCCCAAGCCCGGAUAAAAGUGGAGGGGGCUG [C21A G53U] yielded a self-cleavage of 0.11.
In the case of CCGCCUAACACUGCCAAUGCAGGUCCCAAGCCCGGAUAAAAGUGGAGGGGGCGA [C21A G54A], the self-cleavage is reported as 0.29.
With CCGCCUAACACUGCCAAUGCAGGUCCCAAGCCCGGAUAAAAGUGGAGGGGGCGC [C21A G54C] the self-cleavage was 0.32.
Work on CCGCCUAACACUGCCAAUGCAGGUCCCAAGCCCGGAUAAAAGUGGAGGGGGCGU [C21A G54U] yielded a self-cleavage of 0.59.
CCGCCUAACACAGCCAAUGCAGGUCCCAAGCCCGGAUAAAAGUGGAGGGGGCGG [C21A U12A] showed a self-cleavage of 0.18.
CCGCCUAACACCGCCAAUGCAGGUCCCAAGCCCGGAUAAAAGUGGAGGGGGCGG [C21A U12C] showed a self-cleavage of 0.14.
CCGCCUAACACGGCCAAUGCAGGUCCCAAGCCCGGAUAAAAGUGGAGGGGGCGG [C21A U12G] showed a self-cleavage of 0.12.
For CCGCCUAACACUGCCAAAGCAGGUCCCAAGCCCGGAUAAAAGUGGAGGGGGCGG [C21A U18A], the self-cleavage was 0.83.
CCGCCUAACACUGCCAACGCAGGUCCCAAGCCCGGAUAAAAGUGGAGGGGGCGG [C21A U18C] showed a self-cleavage of 0.82.
In the case of CCGCCUAACACUGCCAAGGCAGGUCCCAAGCCCGGAUAAAAGUGGAGGGGGCGG [C21A U18G], the self-cleavage is reported as 0.6.
For CCGCCUAACACUGCCAAUGCAGGACCCAAGCCCGGAUAAAAGUGGAGGGGGCGG [C21A U24A], the self-cleavage was 0.07.
CCGCCUAACACUGCCAAUGCAGGCCCCAAGCCCGGAUAAAAGUGGAGGGGGCGG [C21A U24C] gave a self-cleavage of 0.06.
Work on CCGCCUAACACUGCCAAUGCAGGGCCCAAGCCCGGAUAAAAGUGGAGGGGGCGG [C21A U24G] yielded a self-cleavage of 0.06.
For CCGCCUAACACUGCCAAUGCAGGUCCCAAGCCCGGAAAAAAGUGGAGGGGGCGG [C21A U37A], the self-cleavage was 0.92.
With CCGCCUAACACUGCCAAUGCAGGUCCCAAGCCCGGACAAAAGUGGAGGGGGCGG [C21A U37C] the self-cleavage was 0.78.
In the case of CCGCCUAACACUGCCAAUGCAGGUCCCAAGCCCGGAGAAAAGUGGAGGGGGCGG [C21A U37G], the self-cleavage is reported as 0.94.
In the case of CCGCCUAACACUGCCAAUGCAGGUCCCAAGCCCGGAUAAAAGAGGAGGGGGCGG [C21A U43A], the self-cleavage is reported as 0.09.
In the case of CCGCCUAACACUGCCAAUGCAGGUCCCAAGCCCGGAUAAAAGCGGAGGGGGCGG [C21A U43C], the self-cleavage is reported as 0.11.
CCGCCUAACACUGCCAAUGCAGGUCCCAAGCCCGGAUAAAAGGGGAGGGGGCGG [C21A U43G] showed a self-cleavage of 0.1.
CCGCCUAACACUGCCAAUGCGGGUCCCAAGCCCGGAUAAAAGUGGAGGGGGCGG [C21G] showed a self-cleavage of 0.08.
Work on CCGCCUAAAACUGCCAAUGCGGGUCCCAAGCCCGGAUAAAAGUGGAGGGGGCGG [C21G C9A] yielded a self-cleavage of 0.04.
CCGCCUAAGACUGCCAAUGCGGGUCCCAAGCCCGGAUAAAAGUGGAGGGGGCGG [C21G C9G] gave a self-cleavage of 0.07.
CCGCCUAAUACUGCCAAUGCGGGUCCCAAGCCCGGAUAAAAGUGGAGGGGGCGG [C21G C9U] showed a self-cleavage of 0.04.
CCGCCUAACACUGCCAAUGCGGGUACCAAGCCCGGAUAAAAGUGGAGGGGGCGG [C21G C25A] showed a self-cleavage of 0.04.
Variant CCGCCUAACACUGCCAAUGCGGGUGCCAAGCCCGGAUAAAAGUGGAGGGGGCGG [C21G C25G] has a self-cleavage of 0.03.
In the case of CCGCCUAACACUGCCAAUGCGGGUUCCAAGCCCGGAUAAAAGUGGAGGGGGCGG [C21G C25U], the self-cleavage is reported as 0.05.
Work on CCGCCUAACACUGCCAAUGCGGGUCACAAGCCCGGAUAAAAGUGGAGGGGGCGG [C21G C26A] yielded a self-cleavage of 0.02.
Work on CCGCCUAACACUGCCAAUGCGGGUCGCAAGCCCGGAUAAAAGUGGAGGGGGCGG [C21G C26G] yielded a self-cleavage of 0.05.
Work on CCGCCUAACACUGCCAAUGCGGGUCUCAAGCCCGGAUAAAAGUGGAGGGGGCGG [C21G C26U] yielded a self-cleavage of 0.06.
Variant CCGCCUAACACUGCCAAUGCGGGUCCAAAGCCCGGAUAAAAGUGGAGGGGGCGG [C21G C27A] has a self-cleavage of 0.04.

— the RNAGym collection of RNA variant scans (doi:10.1002/anie.201605470)
